Where two headings read alike, the source gives them in different places.
Columns and labels:
[1] = target: recombinant human CB1 (hCB1) (Homo sapiens, UniProt P21554); assay: γ-[35S]GTP functional assay, hCB1; type: biochemical
[2] = target: recombinant human CB2 (hCB2) (Homo sapiens, UniProt P34972); assay: γ-[35S]GTP functional assay, hCB2; type: biochemical; settings: for γ-[35S]GTP hCB2 Emax: percentage relative to the efficacy of compound 7
[3] = tested on: tactile allodynia in a paclitaxel-induced neuropathic pain model; assay: Tactile allodynia in paclitaxel-induced neuropathic pain model; type: in vivo, rat; settings: paclitaxel-treated rats; for Effect on mechanical (tactile) allodynia: intraperitoneal administration
Method in brief: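 Adult male Sprague Dawley rats (120–150 g) were housed three per cage on a 12 h light/dark cycle. Paclitaxel was given at 1.0 mg kg−1 i.p. daily for 4 days (cumulative 4 mg kg−1), with vehicle 10 % Cremophor EL in saline at 1 mL kg−1. Hind-paw mechanical withdrawal was tested daily from day 0 after ≥30 min acclimation on wire mesh. Test compound was given i.p.; n = 5–6 per group.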

hCB2 = hCB2 (Homo sapiens, UniProt P34972); assay: Radioligand competitive binding assay
K+ channel hERG = K+ channel hERG (Homo sapiens, UniProt Q12809)
[4] = tested on: neuropathic pain in spinal nerve ligation and paclitaxel-induced neuropathy models; settings: cited from earlier work
plasma protein = settings: 1.0E-05 M
[5] = PBS, pH 7.4, at 2.0 × 10^-4 M
hCB1 = hCB1 (Homo sapiens, UniProt P21554); assay: Radioligand competitive binding assay, hCB1
[6] = read-out: Ki hCB2, CHO-K1 membranes, 1 nM [3H]7, mean ± SEM

Sequence of hCB1 (P21554 whole entry): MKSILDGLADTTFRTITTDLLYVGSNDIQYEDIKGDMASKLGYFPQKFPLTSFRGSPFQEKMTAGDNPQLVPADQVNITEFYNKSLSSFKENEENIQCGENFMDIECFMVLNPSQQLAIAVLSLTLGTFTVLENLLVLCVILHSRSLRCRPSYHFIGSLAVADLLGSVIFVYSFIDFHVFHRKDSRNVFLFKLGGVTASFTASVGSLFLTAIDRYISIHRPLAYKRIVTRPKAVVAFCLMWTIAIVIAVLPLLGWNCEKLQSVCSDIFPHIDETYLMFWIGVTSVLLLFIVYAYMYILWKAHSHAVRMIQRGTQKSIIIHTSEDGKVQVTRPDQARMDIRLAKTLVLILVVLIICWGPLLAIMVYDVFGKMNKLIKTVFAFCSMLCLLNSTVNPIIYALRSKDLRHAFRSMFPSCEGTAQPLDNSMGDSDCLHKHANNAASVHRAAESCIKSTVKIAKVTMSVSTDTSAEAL
Sequence of recombinant human CB1 (hCB1) (P21554 whole entry): as above
Sequence of hCB2 (P34972 whole entry): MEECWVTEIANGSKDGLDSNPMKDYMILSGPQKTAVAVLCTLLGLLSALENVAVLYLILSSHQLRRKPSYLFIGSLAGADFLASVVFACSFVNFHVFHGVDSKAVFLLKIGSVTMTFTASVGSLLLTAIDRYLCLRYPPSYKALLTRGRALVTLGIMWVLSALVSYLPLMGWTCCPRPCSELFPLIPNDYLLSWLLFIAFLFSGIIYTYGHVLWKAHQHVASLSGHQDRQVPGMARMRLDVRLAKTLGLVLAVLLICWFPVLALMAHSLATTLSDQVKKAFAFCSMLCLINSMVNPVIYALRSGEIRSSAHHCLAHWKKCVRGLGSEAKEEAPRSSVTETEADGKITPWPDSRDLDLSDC
Sequence of recombinant human CB2 (hCB2) (P34972 whole entry): as above
Sequence of K+ channel hERG (Q12809 whole entry): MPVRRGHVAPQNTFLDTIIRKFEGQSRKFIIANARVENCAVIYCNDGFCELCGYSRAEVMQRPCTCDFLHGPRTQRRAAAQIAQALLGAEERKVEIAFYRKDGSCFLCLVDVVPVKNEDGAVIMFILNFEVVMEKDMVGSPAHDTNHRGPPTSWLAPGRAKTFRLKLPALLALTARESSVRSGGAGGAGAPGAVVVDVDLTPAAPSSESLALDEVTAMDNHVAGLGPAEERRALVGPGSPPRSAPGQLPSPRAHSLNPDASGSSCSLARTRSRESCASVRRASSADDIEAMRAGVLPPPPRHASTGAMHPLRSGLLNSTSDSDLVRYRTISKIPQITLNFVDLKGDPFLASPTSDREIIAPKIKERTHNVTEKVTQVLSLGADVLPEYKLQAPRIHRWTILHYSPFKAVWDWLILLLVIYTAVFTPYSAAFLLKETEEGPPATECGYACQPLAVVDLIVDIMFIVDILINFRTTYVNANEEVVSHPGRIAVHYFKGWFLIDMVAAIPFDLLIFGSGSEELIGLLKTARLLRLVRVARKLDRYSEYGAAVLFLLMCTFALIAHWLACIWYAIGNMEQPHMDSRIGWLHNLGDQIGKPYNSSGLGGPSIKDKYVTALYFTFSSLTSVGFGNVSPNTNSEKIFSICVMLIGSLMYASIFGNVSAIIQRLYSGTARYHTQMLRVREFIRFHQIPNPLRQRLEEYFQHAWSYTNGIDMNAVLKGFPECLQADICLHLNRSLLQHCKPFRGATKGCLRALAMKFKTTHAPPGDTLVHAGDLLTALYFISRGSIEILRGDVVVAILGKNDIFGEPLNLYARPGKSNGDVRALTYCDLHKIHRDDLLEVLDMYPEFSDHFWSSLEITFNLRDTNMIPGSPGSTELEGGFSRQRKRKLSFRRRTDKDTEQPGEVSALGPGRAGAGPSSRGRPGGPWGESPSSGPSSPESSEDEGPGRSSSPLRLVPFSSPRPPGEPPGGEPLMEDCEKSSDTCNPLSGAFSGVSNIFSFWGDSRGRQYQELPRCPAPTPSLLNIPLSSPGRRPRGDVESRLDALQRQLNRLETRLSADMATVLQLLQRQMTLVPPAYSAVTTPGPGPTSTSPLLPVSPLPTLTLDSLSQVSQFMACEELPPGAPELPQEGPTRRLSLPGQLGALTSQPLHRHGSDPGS

CC1(Cc2cccc3ccccc23)COc2cc(C(=O)NC3CCCCC3)ccc21 (stereo not shown) [Compound 27, 3-Methyl-3-naphthalen-1-ylmethyl-2,3-dihydrobenzofuran-6-carboxylic acid cyclohexylamide]
EC50 [1]: > 10000 nM | EC50 [2]: > 10000 nM

CN1CCCCC1Cn1cc(C(=O)c2cc([N+](=O)[O-])ccc2I)c2ccccc21 (stereo not shown) [Compound 1, AM1241, reference compound]
Effects on tactile allodynia versus vehicle ([3]; i.p., 1, 3 and 5 mg kg^-1): not significantly different from the effects induced by the vehicle | Effect on mechanical (tactile) allodynia [3]: did not affect the paw withdrawal threshold

CC1(Cc2ccccc2)COc2cc(C(=O)NCC3CCOCC3)ccc21 (stereo not shown) [Compound 24, 3-Benzyl-3-methyl-2,3-dihydrobenzofuran-6-carboxylic acid (tetrahydropyran-4-ylmethyl)amide]
EC50 [1]: > 10000 nM | EC50 [2]: 659 ± 1.4 nM

COc1ccc(CC2(C)COc3cc(C(=O)N4CCCCC4)ccc32)cc1 (stereo not shown) [Compound 31, [3-[(4-Methoxyphenyl)methyl]-3-methyl-2,3-dihydrobenzofuran-6-yl]-(1-piperidyl)methanone]
EC50 [1]: > 10000 nM | EC50 [2]: 235 nM

CCC/C=C/CC1(C)COc2cc(C(=O)N3CCCCC3)ccc21 (stereo not shown) [Compound 19]
%MPE for reversing mechanical allodynia versus vehicle ([3]; i.p., 15 mg kg^-1): significantly different (P <0.05) from that of the vehicle | Effect on mechanical (tactile) allodynia [3]: suppressed mechanical allodynia | Ki (hCB2; [6]): 83.6 ± 23.8 nM | γ-[35S]GTP hCB1 Emax ([1]; percentage relative to the efficacy of compound 7): 60% | γ-[35S]GTP hCB2 Emax [2]: 97.1%

CC1(Cc2ccccc2)COc2cc(C(=O)N3CCCCC3)ccc21 (stereo not shown) [Compound 18, 3-Benzyl-3-methyl-2,3-dihydrobenzofuran-6-carboxylic acid piperidine amide]
Genetic toxicity (Ames test) (strain TA98; up to 10 μM): No genetic toxicity | Ames test (strain TA98 +S9) (strain TA98; with S9): <0 | Ames test (strain TA98) (strain TA98; without S9): <0 | Cardiac toxicity (K+ channel hERG): did not show any cardiac toxicity | K+ channel hERG automated patch-clamp (cardiac toxicity) (K+ channel hERG; at 1 μM): inactive at 1 μm | Effect on locomotor behavior ([4]; rats): without affecting locomotor behavior | Effect on neuropathic pain ([4]; spinal nerve ligation and paclitaxel-induced neuropathy models in rats): reversed neuropathic pain | Protein bound (human) (plasma protein): 82.8 ± 11.1% | Protein recovery (human) (plasma protein): 95.6 ± 13.6% | Ki (hCB2; [6]): 422 ± 123 nM | Aqueous solubility [5]: 31.8 ± 1.8 μm μM | Intestinal permeability, assessment (TC7): compatible with oral administration with no efflux | A–B permeability (% recovery) (TC7; TC7, pH 6.5/7.4): 63.5 ± 6.5% | B–A permeability (% recovery) (TC7; TC7, pH 6.5/7.4): 85.5 ± 0.5% | A–B permeability (TC7; TC7, pH 6.5/7.4, 1.0E-05 M): 52.2 ± 1.7 10^−6 cm s^−1 | B–A permeability (TC7; TC7, pH 6.5/7.4, 1.0E-05 M): 16.2 ± 0.2 10^−6 cm s^−1 | γ-[35S]GTP hCB2 Emax [2]: 88.3% | Ki (hCB1; read-out: Ki hCB1, mean ± SEM): > 10000 nM

CC1(Cc2ccncc2)COc2cc(C(=O)N3CCCCC3)ccc21 (stereo not shown) [Compound 32, [3-Methyl-3-(4-pyridylmethyl)-2,3-dihydrobenzofuran-6-yl]-(1-piperidyl)methanone]
EC50 [1]: > 10000 nM | EC50 [2]: 2800 nM

CC1(Cc2ccc(Cl)cc2)COc2cc(C(=O)N3CCCCC3)ccc21 (stereo not shown) [Compound 30, [3-(4-Chlorobenzyl)-3-methyl-2,3-dihydrobenzofuran-6-yl]piperidin-1-ylmethanone]
Ki (hCB2): 123 ± 16.5 nM | EC50 [1]: 1363 ± 1.4 nM | Emax ([1]; read-out: γ-[35S]GTP hCB1 Emax): 86.9% | EC50 [2]: 56.2 ± 1.2 nM

CC1(Cc2ccc3ccccc3c2)COc2cc(C(=O)N3CCCCC3)ccc21 (stereo not shown) [Compound 29, (3-Methyl-3-naphthalen-2-ylmethyl-2,3-dihydrobenzofuran-6-yl)-piperidin-1-ylmethanone]
Ki (hCB2): 490 ± 45 nM | EC50 [1]: > 10000 nM | EC50 [2]: 875 ± 1.4 nM | Ki (hCB1): 430 ± 39 nM

CC1(Cc2ccccc2)COc2ccc(C(=O)NC3CCCCC3)cc21 (stereo not shown) [Compound 14, 3-Benzyl-3-methyl-2,3-dihydrobenzofuran-5-carboxylic acid cyclohexylamide]
EC50 [1]: > 10000 nM

CC1(Cc2ccccc2)COc2cc(C(=O)N3CCOCC3)ccc21 (stereo not shown) [Compound 22, (3-Benzyl-3-methyl-2,3-dihydrobenzofuran-6-yl)morpholinomethanone]
EC50 [1]: > 10000 nM | EC50 [2]: 5583 ± 4.4 nM

C[C@@]1(Cc2ccccc2)COc2cc(C(=O)N3CCCCC3)ccc21 [Compound 33, (S)-3-Benzyl-3-methyl-2,3-dihydrobenzofuran-6-carboxylic acid piperidine amide]
γ-[35S]GTP hCB2 Emax [2]: 86%

CC1(Cc2ccccc2)COc2cc(C(=O)NC3CCCCC3)ccc21 (stereo not shown) [Compound 17, 3-Benzyl-3-methyl-2,3-dihydrobenzofuran-6-carboxylic acid cyclohexylamide]
EC50 [1]: > 10000 nM

CCC/C=C/CC1(C)COc2cc(C(=O)NC3CCCCC3)ccc21 (stereo not shown) [Compound 20, 3-((E)-Hex-2-enyl)-3-methyl-2,3-dihydrobenzofuran-6-carboxylic acid cyclohexylamide]
Ki (hCB2): > 1000 nM | EC50 [1]: > 10000 nM | EC50 [2]: 839 ± 5.5 nM | Ki (hCB1): > 1000 nM

CN(C(=O)c1ccc2c(c1)OCC2(C)Cc1ccccc1)C(C)(C)C (stereo not shown) [Compound 23, 3-Benzyl-N-tert-butyl-N,3-dimethyl-2,3-dihydrobenzofuran-6-carboxamide]
EC50 [1]: 2580 ± 1.5 nM | EC50 [2]: 95.3 ± 1.8 nM

CC1(Cc2cccc3ccccc23)COc2cc(C(=O)N3CCCCC3)ccc21 (stereo not shown) [Compound 28, (3-Methyl-3-naphthalen-1-ylmethyl-2,3-dihydrobenzofuran-6-yl)-piperidin-1-ylmethanone]
EC50 [1]: > 10000 nM | EC50 [2]: > 10000 nM

C[C@]1(Cc2ccccc2)COc2cc(C(=O)N3CCCCC3)ccc21 [Compound 34, (R)-3-benzyl-3-methyl-2,3-dihydrobenzofuran-6-carboxylic acid piperidine amide]
γ-[35S]GTP hCB2 Emax [2]: 43.3%

Reference: PMC3262993 (Chemmedchem, 2009)
